Measured values from publication PMC8108386 (Chemical Science, 2020).
Where two headings read alike, the source gives them in different places.

How the values were obtained:
[1] = Singlet oxygen quantum yield by direct 1O2 phosphorescence, relative to [Ru; type: physicochemical; conditions: MeCN
[2] = system: human melanoma SKMEL28 cells; assay: Cytotoxicity and photocytotoxicity, resazurin, 384-well, UTA; type: cell-based; conditions: visible vs. 733 nm
[3] = system: SKMEL28 cells; assay: Photocytotoxicity at high fluence and irradiance, Modulight ML8500; type: cell-based, human
How it was run: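 SKMEL28 photocytotoxicity was tested with a well-by-well illumination system that sets wavelength, fluence and irradiance separately for each well, allowing higher fluences and irradiances than whole-plate sources. Light-only control wells were included.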

[4] = system: female C57BL/6J mice; assay: Maximum tolerated dose, dose escalation, intraperitoneal injection; type: in vivo, mouse
How it was run: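 A dose-escalation safety study in mice used intraperitoneal injection at doses up to 100 mg kg−1. MTD was assigned from the appearance of observable toxicity.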

[5] = system: B16F10 tumor; type: in vivo, C57BL/6NCrl mice; conditions: for protection from tumor growth (tumor-free mice): challenged with live B16F10 cells
How it was run: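 B16F10 cells were treated in vitro with test compound (1.40 μM) plus light. Cells collected 4 h and 12 h post-treatment were pooled and injected SC into the left flank of female and male C57BL/6NCrl mice, with PBS as control. After 7 days, untreated B16F10 cells were injected into the right flank. Tumor growth and tumor-free survival were followed, and hazard ratios derived.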

[6] = system: A375, B16F10 and SKMEL28 melanoma cell lines; assay: Dark and light cytotoxicity stated for all three melanoma cell lines; type: cell-based; conditions: read-out: dark EC50 values, toward all three melanoma cell lines
How it was run: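 Log-phase A375, B16F10 and SKMEL28 melanoma cells were seeded and dosed with test compound (1 nM to 300 μM) in the dark. They were incubated 48 h, and viability was read by resazurin assay. EC50 is the concentration that reduces relative viability by 50%, taken from dose–response curves and reported as Log(EC50 ± SEM).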

[7] = Observations on stability and behaviour in solution; type: physicochemical; conditions: 37 °C, extended periods of time, absence of a light trigger

| Substance | ΦΔ (singlet oxygen quantum yield) ([1]; λex 630 nm) | ΦΔ (singlet oxygen quantum yield) ([1]; λex 753 nm) | difference between the visible and NIR EC50 values [2] [fold] | EC50 ([3]; 753 nm (200 J cm−2, 300 mW cm−2)) [µM] | photocytotoxicity with 976 nm ([3]; 976 nm regardless of the fluence (data not shown)) | reduction of cell viability ([3]; all light treatments except 810 nm, down to 2.5 μM) [%] | maximum tolerated dose (MTD) [4] [mg/kg] | protection from tumor growth (tumor-free mice) ([5]; female C57BL/6 mice vaccinated with 2-PDT treated B16F10 cells) [%] | hazard ratios ([5]; female and male mice, vaccinated vs. unvaccinated) | protection from tumor growth (tumor-free mice) ([5]; male C57BL/6 mice vaccinated with 2-PDT treated B16F10 cells) [%] | EC50 [6] [µM] | stability to ligand dissociation [7] | ΦΔ (singlet oxygen quantum yield) ([1]; λex 455 nm (excitation maximum)) |
| --- | --- | --- | --- | --- | --- | --- | --- | --- | --- | --- | --- | --- | --- |
| [Ru(tpbn)(dppn)(4-pic)]Cl2 [Compound 2] | 0.93 | 0.86 | 5 | 2.02 | ineffective | ≥ 60 | 50 | 80 | ≤ 0.2 | 55 | ≥ 46.3 | completely stable |  |
| [Ru(tpbn)(phen)(4-pic)]Cl2 [Compound 8] | 0.10 | 0.10 |  |  |  |  |  |  |  |  | ≥ 46.3 |  | 0.17 |
